Active and inactive are the calls of the source. No cut-off for these calls is given here.
How the values were obtained:
[1] = Ratio of antiviral activity against human CMV to rhesus CMV; type: functional, Cercopithecine herpesvirus 8
[2] = system: Human immunodeficiency virus; assay: Antiviral activity against HIV; type: functional, organism-based
Human gammaherpesvirus 4 = assay: Antiviral activity against EBV; type: functional, organism-based
HFF [3] = assay: Antiviral activity against human CMV by luciferase reporter gene assay in HFF cells; type: functional, cell-based
Outline: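 HFF cells (10^4/well) were rested 2 h, then infected with rhCMVLuc at MOI 1 pfu/cell. Inoculum was removed after 1 h and drug added (0.005–5 µM or 0.05–50 µM) for 48 h at 37 °C. Luciferase was read with Mg(OAc)2, 30 mM Tricine pH 7.8 and 200 µM EDTA. IC50 is 50% inhibition of hCMV DNA replication.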

Human betaherpesvirus 6 = assay: Antiviral activity against HHV6; type: functional, organism-based
Murid betaherpesvirus 1 = assay: Antiviral activity against mouse CMV; type: functional, organism-based
Caviid betaherpesvirus 2 = assay: Antiviral activity against guinea pig CMV; type: functional, organism-based
Human alphaherpesvirus 1 = assay: Antiviral activity against HSV; type: functional, organism-based
Murid betaherpesvirus 2 = assay: Antiviral activity against rat CMV; type: functional, organism-based
HFF [4] = assay: Antiviral activity against human CMV by dot blot assay in HFF cells; type: functional, cell-based
Outline: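 Dot blot DNA replication readout. HFF cells were seeded at 2 × 10^4 cells/well and infected with rhCMVLuc, clinical isolates or wild-type virus, then incubated 72 h with drug. Cells were lysed in 0.4 N NaOH, 0.5 M EDTA, applied to membrane by microfiltration and UV-crosslinked. DNA was hybridized to a hCMV-specific 32P probe and detected by phosphorimaging.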

Jurkat = assay: Cytotoxicity against human Jurkat cells; type: functional, cell-based
Outline: (§1)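 HFF or Jurkat cells were seeded and compound added 3 h later. Alamar blue staining at 0, 24, 48 and 72 h, then a further 3 h incubation, with fluorescence read-out. IC50 is the concentration inhibiting cell growth by 50%.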

HFF [5] = assay: Cytotoxicity against HFF cells; type: functional, cell-based; settings: Homo sapiens; outline: as §1
Human betaherpesvirus 5 [6] = assay: Inhibition of human CMV growth by plaque reduction assay; type: functional
Outline: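 Plaques counted after 10-day incubation of 10^5 cells infected with 1000 pfu of wild-type, clinical-isolate or resistant virus; IC99.9 is the drug amount inhibiting plaque formation by 99.9%.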

Human betaherpesvirus 5 [7] = assay: Inhibition of human CMV growth by viral yield assay; type: functional
Outline: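 Viral yield: once CPE appeared, well supernatants were serially diluted 1:2 sixteen times and used to infect fresh HFF cells (10^4/well). Inoculum was removed after 1 h; cells were incubated 5–7 days until CPE. Yield was quantified and IC99.9 taken as the drug concentration giving 99.9% inhibition of replication.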

[8] = system: DNA primase UL70 (Human cytomegalovirus); assay: Binding affinity to human CMV UL70 primase by immunoprecipitation assay; settings: Human betaherpesvirus 5; tested as the 3H-labelled form

SMILES	Selectivity ratio [1]	Activity [2]	Activity (Human gammaherpesvirus 4)	IC50 (HFF [3]) [nM]	Activity (Human betaherpesvirus 6)	Activity (Murid betaherpesvirus 1)	Activity (Caviid betaherpesvirus 2)	Activity (Human alphaherpesvirus 1)	Activity (Murid betaherpesvirus 2)	further results
Cc1nccn1-c1nc(N(C)Cc2ccccc2)nc2c1S(=O)(=O)CC2	>=10	inactive	inactive	> 30000	inactive	inactive	inactive	inactive	inactive	
Cc1cc(-n2ccnc2C)nc(N(C)Cc2ccccc2)n1	>=10	inactive	inactive	> 30000	inactive	inactive	inactive	inactive	inactive	
Cc1nccn1-c1nc(N(C)Cc2ccccc2)nc(CCN(C)C)c1[N+](=O)[O-]	>=10	inactive	inactive	6000	inactive	inactive	inactive	inactive	inactive	
Cc1nc(N(C)Cc2ccccc2)nc(-n2ccnc2C)c1C#N	>=10	inactive	inactive	> 30000	inactive	inactive	inactive	inactive	inactive	
Cc1nc(N(C)c2ccccc2)nc(-n2ccnc2C)c1[N+](=O)[O-]	>=10	inactive	inactive	550	inactive	inactive	inactive	inactive	inactive	IC50 (HFF [4]): 300 nM; IC50 (Jurkat): 80 µM; IC50 (HFF [5]): 100 µM; IC100 (Human betaherpesvirus 5 [6]): 2.5 µM; IC100 (Human betaherpesvirus 5 [7]): 2 µM
Cc1nccn1-c1nc(N(C)Cc2ccccc2)nc(Cl)c1[N+](=O)[O-]	>=10	inactive	inactive	> 30000	inactive	inactive	inactive	inactive	inactive	
Cc1cn(-c2nc(N(C)Cc3ccccc3)nc(C)c2[N+](=O)[O-])cn1	>=10	inactive	inactive	10000	inactive	inactive	inactive	inactive	inactive	
Cc1nc(N(C)Cc2ccccc2)nc(-n2c(C)nc3ccccc32)c1[N+](=O)[O-]	>=10	inactive	inactive	> 30000	inactive	inactive	inactive	inactive	inactive	
Cc1nc(NC2CCc3ccccc32)nc(-n2ccnc2C)c1[N+](=O)[O-] (stereo not given)	>=10	inactive	inactive		inactive	inactive	inactive	inactive	inactive	IC50 (HFF [4]): 53 nM; IC50 (Jurkat): 100 µM; IC50 (HFF [5]): > 100 µM; IC100 (Human betaherpesvirus 5 [6]): 0.5 µM; IC100 (Human betaherpesvirus 5 [7]): 0.1 µM
Cc1nc(N(C)Cc2ccccc2)nc(-n2ccnc2C(C)C)c1[N+](=O)[O-]	>=10	inactive	inactive	770	inactive	inactive	inactive	inactive	inactive	
Cc1nc(N(C)Cc2ccccc2)nc(-n2ccnc2C)n1	>=10	inactive	inactive	> 30000	inactive	inactive	inactive	inactive	inactive	
CCc1nccn1-c1nc(N(C)Cc2ccccc2)nc(C)c1[N+](=O)[O-]	>=10	inactive	inactive	190	inactive	inactive	inactive	inactive	inactive	
Cc1nc(N(C)Cc2ccccc2)nc(-n2ccnc2)c1[N+](=O)[O-]	>=10	inactive	inactive	20	inactive	inactive	inactive	inactive	inactive	
[3H]CC([3H])c1nc(N(C)Cc2ccccc2)nc(-n2ccnc2C)c1[N+](=O)[O-] (stereo not given)	>=10									
Cc1nc(N2CCC(C)CC2)nc(-n2ccnc2C)c1[N+](=O)[O-]	>=10	inactive	inactive		inactive	inactive	inactive	inactive	inactive	IC50 (HFF [4]): 300 nM
Nc1nc2c(ncn2COC(CO)CO)c(=O)[nH]1 [GANCICLOVIR]										IC50 (Jurkat): > 100 µM; IC50 (HFF [5]): > 100 µM; IC100 (Human betaherpesvirus 5 [6]): 10 µM; IC100 (Human betaherpesvirus 5 [7]): 5 µM
Nc1ccn(C[C@@H](CO)OCP(=O)(O)O)c(=O)n1.O.O [CIDOFOVIR]										IC50 (Jurkat): 100 µM; IC50 (HFF [5]): > 100 µM; IC100 (Human betaherpesvirus 5 [6]): 2.5 µM; IC100 (Human betaherpesvirus 5 [7]): 1 µM
CCCCN(C)c1nc(C)c([N+](=O)[O-])c(-n2ccnc2C)n1	>=10	inactive	inactive		inactive	inactive	inactive	inactive	inactive	IC50 (HFF [4]): 300 nM
Cc1nccn1-c1nc(N(C)Cc2ccccc2)nc(C(C)C)c1[N+](=O)[O-]	>=10	inactive	inactive	3000	inactive	inactive	inactive	inactive	inactive	
CCOc1nc(C)c([N+](=O)[O-])c(-n2ccnc2C)n1	>=10	inactive	inactive		inactive	inactive	inactive	inactive	inactive	IC50 (HFF [4]): 670 nM
CCc1nc(N(C)Cc2ccccc2)nc(-n2ccnc2C)c1[N+](=O)[O-]	>=10	inactive	inactive	170	inactive	inactive	inactive	inactive	inactive	Activity ([2]; tested as the 3H-labelled form): inactive; Activity (Human gammaherpesvirus 4; tested as the 3H-labelled form): inactive; Activity (Human betaherpesvirus 6; tested as the 3H-labelled form): inactive; Activity [8]: Active; Activity (Murid betaherpesvirus 1; tested as the 3H-labelled form): inactive; Activity (Caviid betaherpesvirus 2; tested as the 3H-labelled form): inactive; Activity (Human alphaherpesvirus 1; tested as the 3H-labelled form): inactive; Activity (Murid betaherpesvirus 2; tested as the 3H-labelled form): inactive
Cc1nc(N(C)Cc2ccccc2)nc(-n2ccnc2-c2ccccc2)c1[N+](=O)[O-]	>=10	inactive	inactive	5000	inactive	inactive	inactive	inactive	inactive	
Cc1nc(N(C)Cc2ccccc2)nc(-n2ccnc2C)c1[N+](=O)[O-]	>=10	inactive	inactive	39	inactive	inactive	inactive	inactive	inactive	IC50 (HFF [4]): 61 nM; IC50 (Jurkat): 25 µM; IC50 (HFF [5]): > 100 µM; IC100 (Human betaherpesvirus 5 [6]): 0.5 µM; IC100 (Human betaherpesvirus 5 [7]): 0.2 µM
Cc1nccn1-c1nc(N(C)Cc2ccccc2)ncc1[N+](=O)[O-]	>=10	inactive	inactive	3000	inactive	inactive	inactive	inactive	inactive	

From ChEMBL document CHEMBL1149480, “Discovery of a novel series of inhibitors of human cytomegalovirus primase” (Bioorg Med Chem Lett, 2006)
